Calls of active or inactive are those of the source. No cut-off for these calls is given here.
Key:
[1] = target: T1, Peroxisome proliferator-activated receptor alpha (Homo sapiens) (UniProt Q07869); test: Partial agonist activity at Gal4-fused PPARalpha LBD (unknown origin) expressed in HEK293T cells after 14 to 16 hrs by dual-Glo luciferase assay relative to GW7647; type: cell-based
T1 sequence (whole entry): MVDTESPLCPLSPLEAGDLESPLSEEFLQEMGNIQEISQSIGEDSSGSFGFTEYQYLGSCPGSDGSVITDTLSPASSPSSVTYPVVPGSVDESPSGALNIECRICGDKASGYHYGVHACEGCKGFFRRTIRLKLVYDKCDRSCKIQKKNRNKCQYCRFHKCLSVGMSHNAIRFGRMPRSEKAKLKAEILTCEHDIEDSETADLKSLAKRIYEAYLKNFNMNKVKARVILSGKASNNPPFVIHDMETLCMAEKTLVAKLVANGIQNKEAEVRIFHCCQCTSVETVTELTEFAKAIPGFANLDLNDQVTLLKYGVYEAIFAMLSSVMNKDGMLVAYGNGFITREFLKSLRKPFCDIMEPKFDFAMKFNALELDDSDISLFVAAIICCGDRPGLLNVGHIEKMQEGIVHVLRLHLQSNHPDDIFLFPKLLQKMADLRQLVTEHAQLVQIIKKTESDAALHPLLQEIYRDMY
Procedure, shortened: (§1)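 Gal4 hybrid reporter assay in transiently transfected HEK293T cells. Constructs fuse the yeast Gal4 DNA-binding domain to the human receptor LBD. Firefly luciferase is the reporter. Constitutive renilla luciferase monitors transfection efficiency and toxicity. EC50 and maximal relative activation are reported as mean±S.E.M., n≥3.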

[2] = target: T2, Peroxisome proliferator-activated receptor delta (Homo sapiens, UniProt Q03181); test: Partial agonist activity at Gal4-fused PPARdelta LBD (unknown origin) expressed in HEK293T cells after 14 to 16 hrs by dual-Glo luciferase assay; type: cell-based; procedure, shortened: as §1
T2 sequence (Q03181 whole entry): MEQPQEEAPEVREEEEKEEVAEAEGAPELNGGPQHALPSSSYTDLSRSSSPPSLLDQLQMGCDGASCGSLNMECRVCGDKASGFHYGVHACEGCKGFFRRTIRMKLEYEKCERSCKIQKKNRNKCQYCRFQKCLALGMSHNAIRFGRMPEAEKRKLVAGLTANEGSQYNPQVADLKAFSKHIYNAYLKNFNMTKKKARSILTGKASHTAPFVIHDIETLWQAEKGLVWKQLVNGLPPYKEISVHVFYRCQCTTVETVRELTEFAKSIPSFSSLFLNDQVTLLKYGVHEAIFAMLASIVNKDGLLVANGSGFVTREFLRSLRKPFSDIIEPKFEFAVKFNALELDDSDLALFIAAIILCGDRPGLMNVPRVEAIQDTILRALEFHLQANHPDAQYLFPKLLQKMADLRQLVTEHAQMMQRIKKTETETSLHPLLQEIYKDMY

[3] = target: T3, Peroxisome proliferator-activated receptor gamma (Homo sapiens) (UniProt P37231); test: Partial agonist activity at Gal4-fused PPARgamma LBD (unknown origin) expressed in HEK293T cells after 14 to 16 hrs by dual-Glo luciferase assay relative to pioglitazone; type: cell-based; procedure, shortened: as §1
T3 sequence (whole entry): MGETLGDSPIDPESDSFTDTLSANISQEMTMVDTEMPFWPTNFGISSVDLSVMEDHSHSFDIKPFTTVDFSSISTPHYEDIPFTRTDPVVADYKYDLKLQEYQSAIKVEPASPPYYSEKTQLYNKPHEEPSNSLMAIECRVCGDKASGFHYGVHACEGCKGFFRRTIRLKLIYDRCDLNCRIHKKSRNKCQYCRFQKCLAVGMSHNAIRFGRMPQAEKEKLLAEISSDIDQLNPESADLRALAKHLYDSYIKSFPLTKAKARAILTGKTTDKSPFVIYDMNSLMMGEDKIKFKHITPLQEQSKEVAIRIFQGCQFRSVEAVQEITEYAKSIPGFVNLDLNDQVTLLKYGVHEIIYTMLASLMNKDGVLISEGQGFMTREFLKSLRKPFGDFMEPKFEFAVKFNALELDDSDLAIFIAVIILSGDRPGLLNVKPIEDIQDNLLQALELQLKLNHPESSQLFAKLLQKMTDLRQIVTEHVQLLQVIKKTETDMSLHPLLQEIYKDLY

[4] = target: T4, Peroxisome proliferator-activated receptor gamma (Homo sapiens, UniProt P37231); test: Partial agonist activity at Gal4-fused PPARgamma LBD (unknown origin) expressed in HEK293T cells after 14 to 16 hrs by dual-Glo luciferase assay; type: cell-based; procedure, shortened: as §1
T4 sequence (P37231 whole entry): T3 sequence (whole entry)

[5] = target: T5, Peroxisome proliferator-activated receptor alpha (Homo sapiens, UniProt Q07869); test: Partial agonist activity at Gal4-fused PPARalpha LBD (unknown origin) expressed in HEK293T cells after 14 to 16 hrs by dual-Glo luciferase assay; type: cell-based; procedure, shortened: as §1
T5 sequence (Q07869 whole entry): T1 sequence (whole entry)

[6] = target: T6, Peroxisome proliferator-activated receptor delta (Homo sapiens) (UniProt Q03181); test: Partial agonist activity at Gal4-fused PPARdelta LBD (unknown origin) expressed in HEK293T cells after 14 to 16 hrs by dual-Glo luciferase assay relative to L165041; type: cell-based; procedure, shortened: as §1
T6 sequence (whole entry): T2 sequence (Q03181 whole entry)

[7] = target: T6, Peroxisome proliferator-activated receptor delta (Homo sapiens); test: Partial agonist activity at Gal4-fused PPARdelta LBD (unknown origin) expressed in HEK293T cells at 10 uM after 14 to 16 hrs by dual-Glo luciferase assay; type: cell-based
[8] = target: T7, RXR alpha/PPAR gamma (Homo sapiens) (UniProt P37231+P19793); test: Partial agonist activity at 1:2 Gal4-fused PPARgamma LBD/Gal4-fused RXRalpha (unknown origin) expressed in HEK293T cells at 0.1 to 1 uM after 14 to 16 hrs by dual-Glo luciferase assay; type: cell-based
Procedure, shortened: (§2)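 Gal4-PPARγ hybrid reporter assay in HEK293T cells with Gal4-RXRα co-transfected. Firefly luciferase is the read-out, with constitutive renilla as the transfection and viability control. Efficacy is expressed relative to pioglitazone (1 µM). Activity data are normalized to counter variations in receptor protein amount.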

[9] = Effect on recombinant PPARgamma LBD/N-terminal GFP-fused RXRalpha mutant LBD (unknown origin) protein-protein dimerization at 10 uM measured after 2 hrs by HTRF assay; conditions: human
Procedure, shortened: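 Cell-free HTRF assay of PPARγ–RXRα dimerization on recombinant proteins.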

[10] = target: T7, RXR alpha/PPAR gamma (Homo sapiens); test: Partial agonist activity at 1:1 Gal4-fused PPARgamma LBD/Gal4-fused RXRalpha (unknown origin) expressed in HEK293T cells after 14 to 16 hrs by dual-Glo luciferase assay; type: cell-based; procedure, shortened: as §2
[11] = system: PPARgamma/RXR (Homo sapiens); test: Partial agonist activity at PPARgamma/RXR (unknown origin) expressed in HEK293T cells at 0.1 to 1 uM after 14 to 16 hrs by PPRE1 reporter gene based dual-Glo luciferase assay; conditions: HEK-293T
[12] = target: T3, Peroxisome proliferator-activated receptor gamma (Homo sapiens); test: Partial agonist activity at recombinant N-terminal GFP-fused PPARgamma LBD (unknown origin) assessed as increase in biotinylated-CBP peptide recruitment measured after 2 hrs by HTRF assay
Procedure, shortened: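 Cell-free HTRF assay of CBP coactivator recruitment to recombinant PPARγ protein.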

SMILES	max activation [1] [%]	EC50 [2] [µM]	max activation [3] [%]	EC50 [4] [µM]	EC50 [5] [µM]	max activation [6] [%]	Activity [7]	Activity [8]	Activity [9]	Activity [10]	EC50 [11] [µM]	Activity [12]
CCCCCCC(Sc1nc2ccc(NC(=O)c3ccccc3)cc2s1)C(=O)O (centres undefined)	31	7	43	4.9	0.77	27	–	–	–	–	–	–
CCCCCCC(Sc1nc2ccc(NCc3cc(Cl)cc(Cl)c3)cc2s1)C(=O)O (centres undefined)	19	9.2	35	2.9	3.8	25	–	–	–	–	–	–
CCCCCCC(Sc1nc2ccc(NCc3ccc4ccccc4c3)cc2s1)C(=O)O (centres undefined)	32	4.3	53	3	4	23	–	–	–	–	–	–
CCCCCCC(Sc1nc2ccc(NCc3cccc(Cl)c3)cc2s1)C(=O)O (centres undefined)	51	–	47	1.5	1.9	–	inactive	–	–	–	–	–
CCCCCCC(Sc1nc2ccc(NCc3ccc(C(F)(F)F)cc3)cc2s1)C(=O)O (centres undefined)	59	> 10	39	1.8	3.1	–	–	–	–	–	–	–
CCCCCCC(Sc1nc2ccc(NCc3ccc(Cl)cc3)cc2s1)C(=O)O (centres undefined)	37	–	50	2.4	1.36	–	inactive	–	–	–	–	–
CCCCCCC(Sc1nc2ccc(NC(=O)c3ccc(C(C)(C)C)cc3)cc2s1)C(=O)O (centres undefined)	12	6.2	19	4.3	3.1	22	–	–	–	–	–	–
CCCCCCC(Sc1nc2ccc(NS(=O)(=O)c3ccc(Cl)cc3)cc2s1)C(=O)O (centres undefined)	16	5.3	39	0.05	0.7	21	–	–	–	–	–	–
CCCCCCC(Sc1nc2ccc(NCc3ccc(C(C)(C)C)cc3)cc2s1)C(=O)O (centres undefined)	39	–	28	3.7	4	–	inactive	–	–	–	–	–
CCCCCC[C@@H](Sc1nc2ccc(NS(=O)(=O)c3ccc(Cl)cc3Cl)cc2s1)C(=O)O	18	0.81	101	0.0016	0.43	26	–	Active	Not Active	Active	0.16	Active
CCCCC(Sc1nc2ccc(NC(=O)c3ccc(C(C)(C)C)cc3)cc2s1)C(=O)O (centres undefined)	11	–	7.1	3.7	4.4	–	inactive	–	–	–	–	–
CCCCCCC(Sc1nc2ccc(NCc3ccc(Cl)c(Cl)c3)cc2s1)C(=O)O (centres undefined)	26	> 10	73	2.8	1.4	–	–	–	–	–	–	–
CCCCCCC(Sc1nc2ccc(NCc3ccc(-c4ccccc4)cc3)cc2s1)C(=O)O (centres undefined)	26	> 10	34	0.77	0.4	–	–	–	–	–	–	–
CCCCCCC(Sc1nc2ccc(NS(=O)(=O)c3ccc(C(C)(C)C)cc3)cc2s1)C(=O)O (centres undefined)	17	–	30	0.7	0.9	–	inactive	–	–	–	–	–
CCCCCCC(Sc1nc2ccc(NS(=O)(=O)c3ccc(-c4ccccc4)cc3)cc2s1)C(=O)O (centres undefined)	23	–	26	0.26	5	–	inactive	–	–	–	–	–
CCCCCC[C@H](Sc1nc2ccc(NS(=O)(=O)c3ccc(Cl)cc3Cl)cc2s1)C(=O)O	28	0.4	75	0.16	0.25	13	–	–	Not Active	–	–	–
CCCCCCC(Sc1nc2ccc(NCc3ccccc3)cc2s1)C(=O)O (centres undefined)	28	6.1	47	1.7	1	19	–	–	–	–	–	–

Source: ChEMBL document CHEMBL4354876, “A Selective Modulator of Peroxisome Proliferator-Activated Receptor γ with an Unprecedented Binding Mode” (J Med Chem, 2020)
